IC50 data for 1 molecule are collected here from BindingDB's records for doi:10.1021/acs.jmedchem.6b00914 (Amri, 2016).

The pIC50 is the negative decadic logarithm of the IC50, by convention in mol/L.

The test addresses T1, Sodium- and chloride-dependent glycine transporter 2 (Homo sapiens, UniProt Q9Y345).
T1 sequence (Q9Y345 whole entry): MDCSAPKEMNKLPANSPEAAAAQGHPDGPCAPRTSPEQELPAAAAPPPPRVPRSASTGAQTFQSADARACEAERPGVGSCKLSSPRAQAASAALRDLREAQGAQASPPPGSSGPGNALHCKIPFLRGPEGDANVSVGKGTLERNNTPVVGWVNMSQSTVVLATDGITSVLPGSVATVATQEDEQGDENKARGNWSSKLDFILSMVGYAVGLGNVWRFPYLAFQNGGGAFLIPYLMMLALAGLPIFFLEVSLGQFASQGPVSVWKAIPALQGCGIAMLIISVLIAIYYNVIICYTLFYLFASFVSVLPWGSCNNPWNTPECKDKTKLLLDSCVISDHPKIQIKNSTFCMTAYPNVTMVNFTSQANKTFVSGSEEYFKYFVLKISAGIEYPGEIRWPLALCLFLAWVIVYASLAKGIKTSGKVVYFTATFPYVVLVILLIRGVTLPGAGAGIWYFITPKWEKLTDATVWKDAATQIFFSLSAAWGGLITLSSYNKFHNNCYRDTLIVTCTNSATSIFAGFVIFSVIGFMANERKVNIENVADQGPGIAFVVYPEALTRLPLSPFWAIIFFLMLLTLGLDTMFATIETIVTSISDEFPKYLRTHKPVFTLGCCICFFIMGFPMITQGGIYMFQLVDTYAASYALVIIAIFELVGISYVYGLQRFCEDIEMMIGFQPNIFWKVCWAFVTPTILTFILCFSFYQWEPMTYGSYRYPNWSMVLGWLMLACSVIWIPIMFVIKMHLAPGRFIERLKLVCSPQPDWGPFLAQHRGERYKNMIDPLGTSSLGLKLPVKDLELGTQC
The experiment in a line: Inhibition of human glycine transporter-2 expressed in HEK293 cells assessed as reduction in [14C]glycine uptake preincubated for 10 mins followed by [14C]glycine addition measured after 3 hrs by scintillation proximity assay. The method, boiled down:
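HEK293 cells stably transfected with GlyT-2 (Geneticin-selected polyclonal population) were plated on poly-L-lysine-coated plates in DMEM/10% FBS and incubated overnight. The [¹⁴C]glycine uptake SPA was then run as for JAR cells: uptake buffer, 10 min room-temperature preincubation, 3 h incubation at 37 °C.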
(In general: SPA uses beads or plates that emit light when radiolabelled molecules are held near them.)

pIC50: −log10 of the molar value.

Take `CC(NC(=O)c1ccc(C(F)(F)F)cc1Cl)C1(N2CCN(S(=O)(=O)c3cn(C)nn3)CC2)CCC(F)(F)CC1` (stereo unspecified): the negative logarithm of the IC50 (pIC50) is < 4.12.
